# ERb SRC1 inh: ER-beta (human) coactivator binding inhibition | Q92731 | TR-FRET ER-beta LBD / SRC1-Cy5 peptide binding; receptor agonist-loaded with 1 µM estradiol | inhibition, % at 25.6 µM | actives 1.3% (n = 86,000) | AID 633;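 active means compounds whose percent inhibition of the receptor-coactivator binding signal exceeds about 50% in the single-dose screen, limit read from the data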;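 further: 0% = receptor plus peptide wells without compound and 100% = peptide-only wells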
# Target sequence (Q92731 whole entry, looked up, the tested form may be a part): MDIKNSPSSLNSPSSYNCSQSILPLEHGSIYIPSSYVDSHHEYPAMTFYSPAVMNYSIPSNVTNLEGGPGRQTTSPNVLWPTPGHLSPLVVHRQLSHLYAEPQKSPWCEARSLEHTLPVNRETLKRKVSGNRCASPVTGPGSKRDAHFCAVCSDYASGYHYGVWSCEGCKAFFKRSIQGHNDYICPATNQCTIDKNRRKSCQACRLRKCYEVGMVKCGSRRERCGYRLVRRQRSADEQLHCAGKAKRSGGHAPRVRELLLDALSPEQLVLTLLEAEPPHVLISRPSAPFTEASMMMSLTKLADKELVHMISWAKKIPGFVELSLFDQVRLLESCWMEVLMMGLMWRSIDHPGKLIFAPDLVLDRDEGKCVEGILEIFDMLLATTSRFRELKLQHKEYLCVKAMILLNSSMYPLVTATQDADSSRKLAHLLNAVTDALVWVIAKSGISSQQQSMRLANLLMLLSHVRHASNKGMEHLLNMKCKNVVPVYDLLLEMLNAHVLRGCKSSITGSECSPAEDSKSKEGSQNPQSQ
# ERa coact pot: ER-alpha (human) coactivator binding potentiation; TR-FRET ERalpha-LBD/SRC-Cy5 coactivator binding, 2 h; 100 = basal binding, no effect; actives 1.3% (n = 86,000); coactivator binding (% of control), % at 25.6 µM; in the data active means activity above about 200%;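 further: binding measured in presence of low estradiol as agonist stimulus; 0% = peptide alone without receptor and 100% = receptor with peptide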
# H69AR inhibit: growth inhibitors of human H69AR lung tumor cells. AID 598. H69AR lung tumor viability, ATP luminescence, 72 h; stronger effect = lower value. viability, % at 10 µM. actives 6% (n = 85,000);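 active means viability at or below 40%; inactive means viability above 40%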;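 further: multidrug resistant small cell line overexpressing MRP-1 efflux transporter; 100% = mean luminescence of untreated control wells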
# HUVEC prolif 384: inhibitors of human endothelial cell proliferation; HUVEC proliferation, CellTiter-Glo luminescence, 72 h; stronger effect = lower value; viability, % at 10 µM (by protocol); actives 1.1% (n = 86,000);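 active means viability at or below 30%; inactive means viability above 30%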;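 further: 100% = median luminescence of DMSO-only cell control wells on each plate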
# ERa coact inh: blocks coactivator binding to human estrogen receptor alpha; actives 1.7% (n = 86,000); AID 629; P03372; TR-FRET ER-alpha LBD / SRC-1 peptide, estradiol-bound; inhibition, % at 25.6 µM; in the data active means inhibition above about 50%;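 further: 0% = receptor plus peptide control and 100% = peptide only without receptor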
# Lung fibro prol: blocks proliferation of human lung fibroblasts. LL 47 human lung fibroblast viability, ATP luminescence; stronger effect = lower value. actives 1.1% (n = 85,000). viability, % at 10 µM;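 active means viability at or below 50% in the single dose screen; inactive means viability above 50%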;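 further: compound exposure lasted 72 h before the ATP readout; 100% = median luminescence of untreated cell-only wells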
#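 material = human LL 47 lung fibroblast cells | dosing = compounds added from tenfold dosing solution, 0.1% DMSO final | timing = overnight cell rest, 72 h compound treatment at 37 °C | measured by = CellTiter-Glo luminescence measuring cellular ATP | evaluation = % viability versus median cells-only luminescence | control set = cell-only wells, no compound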
# Active calls of the source: *; · = not tested or not shown; [ ] = remark or other dose. Only some compounds are listed: those with a hit (about 9.2% of all), similar ones and a draw of the others.
SMILES,ERb SRC1 inh,ERa coact pot,H69AR inhibit,HUVEC prolif 384,ERa coact inh,Lung fibro prol
Cc1nc(N(C)Cc2ccccc2)c2nnn(Cc3ccccc3)c2n1,-8,97,95,122,0,82
COc1ccc(CCNc2nc(N3CCCCC3)nc(N3CCCCC3)n2)cc1OC,20,83,58,72,22,89
Cn1c2c(c(=O)n(C)c1=O)C1c3cc(Cl)ccc3OCC1CO2 (configuration not stated),3,94,98,92,2,104
CCOC(=O)c1cnc(-n2nc(C)cc2C)nc1NCCc1ccccc1,2,91,1.9*,60,-6,45*
Cc1ccccc1-c1nnc(-c2ccc(Br)cc2)o1,7,106,94,91,6,93
COc1ccc(Cc2nc(-c3ccc(Cl)cc3)no2)cc1,-3,110,104,104,-1,102
COc1ccc(OC)c(S(=O)(=O)N2CCC(C(=O)N3CCc4ccccc4C3)CC2)c1,-4,114,36*,86,-3,97
O=C(COC(=O)c1cccc(S(=O)(=O)N2CCOCC2)c1)Nc1nc(-c2ccccc2Cl)cs1,-3,99,77,84,-3,93
Nc1nnnn1/N=C/c1cc(Cl)cc(Cl)c1OCc1ccc(Cl)cc1Cl,-4,167,22*,89,-11,91
CN1CCN(c2ncnc3c2sc2nc(N4CCOCC4)c4c(c23)CCC4)CC1,-4,105,97,86,-11,100
O=C(N1CCOCC1)N1CCN(S(=O)(=O)N2CCOCC2)CC1,-11,124,100,86,-10,94
Oc1ccccc1Nc1nc(NCC2CCCO2)c2ccccc2n1 (configuration not stated),7,112,46,85,3,95
Cc1cc(C)n2nc(C(=O)OCCOc3ccc(F)cc3)nc2n1,-2,110,99,94,5,110
OC1(c2cccc(C(F)(F)F)c2)CCN(c2ccc(-c3ccccc3)nn2)CC1,4,119,·,92,1,102
COc1cc(OC)cc(C(=O)n2cnnc2N)c1,-6,101,97,92,9,99
CCc1nnc(NC(=O)CSc2nc3c(cc2C#N)CCCC3)s1,-10,510*[fluorescence artefact?],81,94,-20,104
O=C(Nc1ccc(Cl)cc1)NC1CCCCC1,-1,96,71,98,2,104
Cc1ccc(S(=O)(=O)N(C)CC(=O)Nc2nc3ccccc3s2)cc1,-5,96,76,100,0,95
Cn1c(N)c(C(=O)COC(=O)c2ccc(Br)o2)c(=O)n(C)c1=O,19,84,74,83,11,89
O=[N+]([O-])c1ccc(Sc2nnnn2-c2ccccc2)c(Cl)c1,12,107,5.1*,51,0,44*
Cc1ccc(S(=O)(=O)N(C)CCCC(=O)n2nc(C)cc2C)cc1,-7,94,90,105,13,·
Brc1ccccc1-c1nnc(CSc2nnnn2-c2ccccc2)o1,27,88,83,100,51*,96
COc1cccc(-n2c(SCC(=O)Nc3cc(C)on3)nc3c([nH]c4ccccc43)c2=O)c1,10,110,92,79,21,78
CC1CCC(C(C)C)C2=C1C(C#N)(C#N)C(C#N)(C#N)C(c1ccccc1)N2 (configuration not stated),19,74,0.0*,28*,-1,32*
COc1ccc(-c2c(C#N)c(SCC(=O)Nc3ccccc3)nc3c2CCCC3)cc1,28,147,98,110,14,101
SMILES,ERb SRC1 inh,ERa coact pot,H69AR inhibit,HUVEC prolif 384,ERa coact inh,Lung fibro prol
O=C(NCc1ccco1)c1ccc(Cn2c(=O)c3ccccc3n(Cc3cccc(F)c3)c2=O)cc1,47,24,7.7*,49,67*[fluorescence artefact?],66
O=C(CCCn1c(=O)c2ccccc2n(Cc2ccccc2)c1=O)NCc1ccco1,3,112,88,73,4,103
COC(=O)c1c(NS(=O)(=O)c2cccs2)sc2c1CCCC2,0,107,96,87,-19,97
CC1Cc2ccccc2N1C(=O)COC(=O)Cn1nnc(-c2ccccc2)n1 (configuration not stated),1,83,22*,98,-9,101
COC(=O)c1sccc1NC(=O)c1ccc2c(c1)OCO2,24,131,39*,64,43,29*
Cc1cnnc2ccc3c(no[n+]3[O-])c12,32,83,33*,102,11,107
COc1ccc(CC(=O)NCc2ccco2)cc1OC,0,107,82,93,0,91
CC(C)CN1CCC(C(=O)NCC2CCCO2)CC1 (configuration not stated),5,133,91,96,-5,103
O=C(CSc1ccc2nnc(-c3ccc(Cl)cc3)n2n1)N1CCc2ccccc21,18,175,65,99,14,95
Clc1ccc(Br)cc1-c1nc(-c2cccnc2)no1,27,207*[fluorescence artefact?],91,96,38,98
O=C(O)c1cc(S(=O)(=O)N2CCOCC2)c(Sc2ccccn2)cc1Sc1ccccn1,0,129,101,93,-2,99
O=C(CSc1nc2c(c(C(F)(F)F)n1)CCc1ccccc1-2)NCc1ccc(F)cc1,17,229*,50,50,4,77
CCN(CC)S(=O)(=O)c1cc(Br)ccc1OC,1,122,86,100,-3,102
O=C(Nc1nnc(CC(=O)N2CCCC2)s1)c1cnccn1,-12,110,93,91,4,113
O=C(O)CSc1nnnn1-c1ccccc1,-5,113,101,104,-3,106
COCCOC(=O)c1c(C)nc(SCC(=O)Nc2cccc3ccccc23)c(C#N)c1-c1ccco1,2,96,11*,56,2,92
COc1ccc(CC(=O)Nc2nc3ccc(F)cc3s2)cc1S(=O)(=O)N1CCOCC1,-9,94,39*,86,6,88
Cc1ccc(S(=O)(=O)c2nc(N3CCOCC3)sc2Cl)cc1,3,126,83,94,-11,97
Cc1ccc(CCNS(=O)(=O)c2cnc[nH]2)cc1,70*,123,101,94,10,98
CC(=O)Nc1ccc2[nH]c(C)cc(=O)c2c1,44,33,92,92,77*,98
O=c1ccc(/C=C/c2ccccc2)nn1Cc1ccccc1Cl,5,83,97,103,8,99

# Assay outcomes from PubChem.
